Only some compounds are listed: those with a hit (about 1% of all), similar ones and a draw of the others.
CAL PDZ FP-1 – inhibitors of human CAL PDZ peptide binding; AID 602252; inhibition, % at 24.9 µM; purified CAL PDZ, TMR-peptide fluorescence polarization, 1 h; Q9HD26; hit rate 0.92% among 300,000;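 active = mean inhibition of at least 30% with at least half of replicates also reaching 30%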;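 also: 0% = DMSO neutral control and 100% = excess unlabeled competitor peptide PRC23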
PDI inh – PDI (human) enzyme inhibition. hit rate 0.052% among 350,000. AID 588391. PDI insulin aggregation turbidity, A650, 90 min. P07237. inhibition, % at 10 µM;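 active = mean inhibition across replicates of 30% or more, whatever share of single replicates reach that level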
RAD54 branch – RAD54 (human) branch migration inhibition; AID 602329; RAD54 Holliday junction branch migration, FAM/BHQ fluorescence; hit rate 0.14% among 360,000; inhibition, % at 10.4 µM;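 active = mean normalized replicate activity at least 40 and at least half of replicates scoring 40 or more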;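 also: 0% = median of neutral control wells and 100% = median of positive control wells; inhibitors cause a drop in the FAM fluorescence signal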
CAL PDZ FP-2 – blocks peptide binding to human CAL PDZ domain; Q9HD26; purified CAL PDZ, TMR-peptide fluorescence polarization, 1 h; inhibition, % at 20 µM; hit rate 0.02% among 330,000; AID 504414;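 active = highest replicate inhibition of at least 40%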;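 also: plate controls were DMSO neutral control wells for no effect and unlabeled competitor peptide control wells for full effect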
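Test system: tagged CAL PDZ domain / Buffer or medium: sodium phosphate/NaCl buffer pH 7.4 with TCEP, IgG, Thesit / Reagent: TMR-labelled reporter peptide T*-PRC34 bound in PDZ groove / Compound dosing: single point, 20 µM / Schedule: 1 h incubation at room temperature before polarization reading / Technique: fluorescence polarization (mP) / Benchmarks: unlabelled peptide, DMSO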
ERp5 inh – ERp5 (human) disulfide isomerase inhibition; inhibition, % at 9.99 µM; Q15084; ERp5 insulin aggregation, absorbance 650 nm, 90 min; hit rate 0.05% among 350,000;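 active = mean replicate inhibition above about 25%, with every replicate also reaching it, limit read from the data, passing the limit was not always enough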
RAD52 inh – inhibitors of human RAD52 DNA annealing. P43351. recombinant RAD52 DNA annealing, FRET fluorescence. inhibition, % at 18.7 µM. hit rate 0.46% among 360,000;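 active = every replicate showing at least 50% inhibition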
Target sequence (P43351 whole entry, looked up): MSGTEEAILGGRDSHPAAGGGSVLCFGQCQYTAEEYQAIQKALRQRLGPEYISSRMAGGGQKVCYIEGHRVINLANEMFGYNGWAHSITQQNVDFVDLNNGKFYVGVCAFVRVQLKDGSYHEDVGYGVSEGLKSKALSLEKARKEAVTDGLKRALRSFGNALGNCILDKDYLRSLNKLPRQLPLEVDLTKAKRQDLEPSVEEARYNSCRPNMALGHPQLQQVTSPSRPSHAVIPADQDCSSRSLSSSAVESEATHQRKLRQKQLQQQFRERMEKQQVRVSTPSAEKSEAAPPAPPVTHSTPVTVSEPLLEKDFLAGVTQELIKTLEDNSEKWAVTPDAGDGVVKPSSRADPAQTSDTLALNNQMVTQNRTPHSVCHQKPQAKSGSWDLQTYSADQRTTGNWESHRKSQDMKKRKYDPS
* = called active by the depositor; / = not tested or not shown.

SMILES	CAL PDZ FP-1	PDI inh	RAD54 branch	CAL PDZ FP-2	ERp5 inh	RAD52 inh
O=C(C[C@H]1CC[C@@H](NC(=O)C2CC2)[C@@H](CO)O1)NC1CCC1	/	/	-3	/	2	2
CC(C)CNC(=O)COC(=O)CCC(=O)c1ccc(Cl)cc1	13	-2	3	41*	3	-2
C[C@@H]1CN([C@@H](C)CO)C(=O)c2cc(C#CC3CCCCC3)cnc2O[C@@H]1CN(C)S(=O)(=O)c1ccccc1	/	/	-5	/	29*	9
Cc1ccccc1-c1ccc([C@H]2[C@@H](CO)N3CCCCN(S(=O)(=O)Cc4ccccc4)C[C@H]23)cc1	/	/	-11	/	4	69*
CC(=O)Nc1ccc(N2C(=O)CC(N3CCN(Cc4ccc5c(c4)OCO5)CC3)C2=O)cc1 (centres undefined)	-7	-5	1	-1	/	/
Cc1ccc(S(=O)(=O)CCC(=O)Nc2cccc(S(=O)(=O)N3CCCCCC3)c2)cc1	32*	-3	-5	-1	4	0
C#CCOCCOCCOCCNc1nc(N2CCN(C(=O)[C@H](CCCCN)n3cc(CN)nn3)CC2)nc(N2CCN(C(=O)[C@H](CCCCN)n3cc(CN)nn3)CC2)n1	-2	23	-19	0	-7	61*
CCOC(=O)C1CCN(c2ccc(-c3cccs3)nn2)CC1	93*	-3	-9	/	3	-11
Cc1sc(NC(=O)CCl)c(C(=O)c2ccccc2)c1C	-2	72*	0	1	/	/
CN1CCN(c2cc(N3CCN(C(=O)c4ccco4)CC3)c3c4c(onc24)-c2ccccc2C3=O)CC1	-14	-3	54*	-3	/	/
CCC(=O)Nc1ccc2c(c1)C(=O)N(C)C[C@H](OC)[C@@H](C)CN(C(=O)CC)[C@@H](C)CO2	/	/	7	/	1	-5
Cc1noc(C)c1S(=O)(=O)N(CC(=O)NCc1ccc(F)cc1)c1ccc(C(C)C)cc1	44*	1	0	-3	-3	3
CCC(=O)N(C)C[C@H]1Oc2cc(C#Cc3ccccc3)ccc2S(=O)(=O)N([C@@H](C)CO)C[C@@H]1C	/	/	-4	/	-3	-6
O=C(C[C@@H]1C=C[C@H](NC(=O)CCN2CCCCC2)[C@@H](CO)O1)NCc1ccc(Cl)c(Cl)c1	/	/	0	/	4	-1
COCN(C#N)c1nc(OC)nc(OC)n1	-2	11	1	-1	-4	-5
C=CCOc1ccc(Oc2cc(C)nc(SC)n2)nn1	43*	1	12	/	/	/
COC(=O)C[C@H]1C[C@@H]2c3cc(NC(=O)CC4CC4)ccc3O[C@@H]2[C@H](CO)O1	/	/	3	/	8	-12
O=C(/C=C\c1ccc2c(c1)OCO2)CC1(O)C(=O)Nc2ccccc21 (centres undefined)	89*	0	1	/	-1	-12
Clc1ccc2c(N/N=C/c3cccnc3)ccnc2c1	1	16	71*	-6	3	-8
CCN(C(=O)COC(=O)CCc1ccc(OC)cc1)c1c(N)n(Cc2ccccc2)c(=O)[nH]c1=O	44*	6	-3	-1	4	-10
COCC(=O)N(C)C[C@@H]1Oc2cc(-c3ccc(C#N)cc3)ccc2S(=O)(=O)N([C@H](C)CO)C[C@H]1C	/	/	4	/	-1	-2
CC1=CC2=C(OC1N(C)C)c1cccc3cccc(c13)C2=O (centres undefined)	39*	1	-4	/	/	/
Cc1[nH]c2ccccc2c1C(=O)CCl	63*	5	/	-1	4	-16
Cc1noc(C)c1S(=O)(=O)N(C)C[C@H]1OCc2ccccc2-c2ccccc2C(=O)N([C@@H](C)CO)C[C@H]1C	/	/	1	/	-12	-4
CCC(CC)c1nnc(NC(=O)CCS(=O)(=O)Cc2ccccc2)s1	41*	-8	8	-1	0	-7
SMILES	CAL PDZ FP-1	PDI inh	RAD54 branch	CAL PDZ FP-2	ERp5 inh	RAD52 inh
Cc1nnc(SCC(=O)c2ccc([N+](=O)[O-])cc2)s1	/	2	/	0	2	3
Cc1ccc2c(Cl)c(C(=O)NCC(c3ccco3)N3CCCC3)sc2c1 (centres undefined)	75*	1	4	-2	4	-39
COc1ccc2cc1Oc1ccc(cc1)C[C@H]1c3c(cc(OC)c4c3Oc3c(ccc5c3[C@H](C2)N(C)CC5)O4)CCN1C	-2	-3	74*	-2	/	/
Cc1cc(N2CCN(C)CC2)nc2ccc(NC(=S)N3CCN(c4ccc(F)cc4)CC3)cc12	-4	9	-3	-1	5	-6
CCn1c(SCc2ccc(F)cc2)nnc1C1CCN(S(=O)(=O)c2ccc(OC)cc2)CC1	49*	-8	7	-2	/	/
N#CC1C(=O)NC(=O)CC12CCCCC2 (centres undefined)	80*	0	-13	-3	9	-10
Cc1ccc(S(=O)(=O)Nc2ccc3c(c2)C(=O)N([C@H](C)CO)C[C@H](C)[C@@H](CN(C)CC2CCCCC2)OCCCC[C@@H](C)O3)cc1	/	/	-1	/	-3	23
O=C(C[C@H]1C[C@H]2c3cc(NC(=O)c4ccc5c(c4)OCO5)ccc3O[C@H]2[C@H](CO)O1)NC1CCCC1	/	/	-14	/	-2	-6
Cc1c(C(=O)N2CCCC2)c(S(=O)(=O)N2CCCCC2)c(C)n1C	0	2	-11	-1	4	-4
O=C(C[C@H]1CC[C@H]2[C@@H](COC[C@H](O)CN2C(=O)Nc2ccc(Cl)c(Cl)c2)O1)NCc1ccncc1	/	/	-7	/	1	-1
O=S(=O)(CC(O)COc1ccccc1Cl)c1ccccc1 (centres undefined)	/	1	8	0	/	/
C[C@H]1CN([C@@H](C)CO)C(=O)c2cc(-c3ccc(C(=O)N(C)C)cc3)cnc2O[C@@H]1CN(C)C(=O)c1ccncc1	/	/	8	/	-1	-16
COCCCNC(=O)c1cc(Nc2ccc(OC)cc2OC)nc2ccccc12	3	7	5	2	1	-1
Cc1cccc(NC(=O)CCNC(=O)c2ccccc2)c1	-1	-3	-6	1	1	-2
C[C@@H]1CCCCO[C@H](CN(C)C(=O)C2CCCCC2)[C@H](C)CN([C@@H](C)CO)C(=O)c2cc(NS(=O)(=O)c3ccc(F)cc3)ccc2O1	/	/	-1	/	0	-25
C/C=C/c1ccc([C@H]2[C@@H](CO)N(C(=O)CC)[C@@H]2CNC(=O)C2CC2)cc1	/	/	11	/	3	-51

Source: PubChem
